# Screening results: PubChem, several laboratories
# CRFBP-R2 agonist: agonists of CRF-BP/CRF-R2 complex, primary screen, cell-based, HEK293, calcium dye fluorescence, uHTS; CRF-binding protein / CRF receptor 2 complex (human); calcium dye fluorescence (FLIPR); percent of saturating CRF peptide response; activation, % at 13.2 µM; hit rate 0.46% among 350,000;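 active = activation of at least 50%, plus an integration ratio under a set limit after plate pattern correction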
# TRPML3 ag: human TRPML3 channel agonists, primary screen, cell-based, HEK293 TRPML3-YFP, Fluo-8 calcium fluorescence, 3 µM | Mucolipin-3 (Homo sapiens), Q8TDD5 | hit rate 0.29% among 220,000 | 100% = the carbachol control signal | activation, % at 3 µM;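 active = activation above its plate's cutoff, the mean activation of the plate's test wells plus 3 SD, cut at about 12% in these data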
#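 Material: TRPML3-YFP stable HEK293 cells | Dosing: One concentration, 3 µM nominal, 0.3% DMSO | Timing: 125 s total fluorescence read per well | Technique: Fluo-8 calcium dye fluorescence, ex 470-495, em 515-575 nm | Measure: Percent activation from peak-to-basal fluorescence ratio, scaled between DMSO and carbachol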
# zfTRPN1 agonist: zebrafish TRPN1 channel agonists, primary screen, cell-based, HEK293, calcium fluorescence; transient receptor potential cation channel N1 (TRPN1/NompC), Danio rerio; HEK293 zebrafish TRPN1-YFP, Fluo-8 calcium fluorescence; 100% = response to 87 µM carbachol; activation, % at 3 µM; hit rate 0.18% among 220,000; AID 1424, 2008;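 active = activation above its plate's cutoff, the mean activation of test wells on that plate plus 3 SD, cut at about 19% in these data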
#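 System: zebrafish TRPN1-YFP in HEK293 cells / Dosing: 3 µM single point / Timing: dye loading 1 h at 37 °C, then 30 min room temperature / Signal: Fluo-8 calcium fluorescence, excitation 470-495 nm, emission 515-575 nm / Read-out basis: percent activation from peak over basal fluorescence ratio, control-normalized / Control set: high carbachol 87 µM, low DMSO alone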
# CRFBP-R2 block: antagonists of CRF-BP/CRF-R2 complex, primary screen, cell-based, HEK293, calcium dye fluorescence, uHTS; CRF-induced calcium fluorescence; inhibition, % at 11.8 µM; hit rate 0.59% among 350,000;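 active = inhibition of the ligand-induced calcium signal above about 50% at the single tested concentration, limit read from the data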
# Hits are given with their value; . = inactive; / = not tested or not shown. In the library only some 1.2% were active in any assay of this set; here they are far more common.
SMILES,CRFBP-R2 agonist,TRPML3 ag,zfTRPN1 agonist,CRFBP-R2 block
CC1(c2ccc(Cl)cc2)NC(=O)N(CC(=O)N2CCc3ccccc32)C1=O (stereo not given),82,/,/,.
C=CCn1c(COc2ccccc2)nnc1SCC(=O)N/N=C/c1cc(Cl)ccc1O,.,.,.,60
CCCCCC(=O)N1C[C@@H](O)[C@H](n2cc(-c3ccc(F)cc3)nn2)C[C@@H]1c1ccc(OC)cc1,.,/,/,.
CCCOc1ccc(C(=O)NNC(=S)NC(C)=O)cc1,.,.,.,.
CCCNC(=O)C1CN(S(=O)(=O)c2ccc(Cl)s2)c2ccccc2O1 (stereo not given),.,/,/,.
CCCN1C(=O)/C(=C/c2c(N3CCNC(=O)C3CC(=O)OCC)nc3c(C)cccn3c2=O)SC1=S (stereo not given),190.9,11.6,28.3,.
C/C(=C\C(=O)c1ccc(Br)cc1)NNC(=O)c1ccc(O)cc1,.,/,/,.
CCc1ccc(Nc2nnc(SC(C)C(=O)NC3CC3)s2)cc1 (stereo not given),.,/,/,78.6
COc1ccc([N+](=O)[O-])cc1Nc1ncnc2ccccc12,.,.,.,.
COc1ccccc1Nc1nc(N)nc(CSC(=S)N2CC(C)CC(C)C2)n1 (stereo not given),.,.,.,53
CCCN(CCC)S(=O)(=O)c1cccc(C(=O)Nc2ccc3c(c2)OCO3)c1,.,.,.,.
Clc1ccc(CSc2nnc(-c3c[nH]c4ccccc34)o2)cc1,.,.,.,.
COc1cc(/C=C(\C#N)C(=O)c2c[nH]c3ccccc23)cc(OC)c1O,85,.,.,.
N#C/C(=C\c1ccc(O)c(O)c1)C(=O)NCCc1ccccc1,.,/,/,.
O=C(CC1SC(=Nc2ccc(OC(F)F)cc2)N(CCC2=CCCCC2)C1=O)Nc1ccccc1F (stereo not given),.,.,.,.
COC(=O)Nc1nnc(-c2ccco2)s1,.,.,.,.
Cc1cc2nc(C)n(CCCN)c2cc1C,.,.,.,54
CCn1c(CC(=O)Nc2ccc(Cl)c(Cl)c2)nnc1SCc1ccc(C)cc1,.,.,.,.
COc1ccc(C(=O)OCC(=O)N(C)C2CCS(=O)(=O)C2)cc1S(=O)(=O)N(C)Cc1ccccc1 (stereo not given),.,/,/,109
CC(c1ccco1)N(C(=O)c1ccccc1NS(=O)(=O)c1ccc(Cl)c([N+](=O)[O-])c1)c1ccccn1 (stereo not given),.,.,.,52
O=C(COC(=O)C1CCN(S(=O)(=O)c2ccccc2)CC1)NC(=O)c1ccc(OC(F)F)cc1,.,.,.,131
COc1ccc([N+](=O)[O-])cc1NC(=O)c1ccccc1SC,.,.,.,100
CCCOc1ccc(C(=O)NNC(=S)NC(=O)c2ccccc2)cc1,180,/,/,.
N#Cc1ccsc1NC(=O)c1cccc([N+](=O)[O-])c1,66.0,.,.,63.3
CC(C)C[C@H]1CNC(=S)N1CC1CCCN1C[C@H](Cc1ccccc1)N1C[C@H](Cc2ccc(O)cc2)N(CC2CCCCCC2)C1=S (stereo not given in full),.,/,/,.
SMILES,CRFBP-R2 agonist,TRPML3 ag,zfTRPN1 agonist,CRFBP-R2 block
C/C(=C\C=C(C#N)C#N)c1cc(C#N)c(N)o1,64,.,.,.
CCN(C(=O)COC(=O)Cc1cccc2ccccc12)C1CCS(=O)(=O)C1 (stereo not given),.,/,/,121.6
COc1cnn(-c2cccc(Cl)c2)c(=O)c1Cl,.,/,/,.
CCOC(=O)/C(=C/c1ccc(N2CCC(c3ccccc3)=N2)cc1)C(C)=O,253.8,.,.,.
N#C/C(=C\c1coc2ccccc2c1=O)C(N)=S,.,.,.,.
CCCc1[nH]nc2c1C(c1ccsc1)C(C#N)=C(N)O2 (stereo not given),.,.,.,.
Cc1nn(S(=O)(=O)c2ccc(Cl)cc2)c(C)c1Sc1ccc([N+](=O)[O-])cc1,.,.,.,.
CC(=O)c1c(N2CCN(Cc3ccccc3)CC2)nc(=S)n(Cc2ccccc2)c1C,.,.,.,.
Fc1ccc(C2c3cccn3CCN2C(=S)Nc2cccc(F)c2)cc1 (stereo not given),.,.,.,53
O=[N+]([O-])c1ccc(C2CCCC/C2=N/O)c([N+](=O)[O-])c1 (stereo not given),.,/,/,.
CCOc1ccc2nc(N3C(=O)CNC3=S)sc2c1,.,.,.,.
O=C(Nc1cccc(NC(=S)NC(=O)c2cccs2)c1)c1ccccc1,.,.,.,.
Cc1noc(C)c1COc1ccc(C(=O)Nc2cccnc2)cc1,.,.,.,.
CC(C)(C)OC(=O)NC(Cc1ccccc1)C(=O)N1CCC(C(=O)NCC(=O)Nc2ccc(F)cc2)CC1 (stereo not given),.,/,/,67
